# DSG3 Ab inh: inhibitors of pemphigus antibody binding to human desmoglein-3; AID 588358; binding (percent of control), % at 10 µM; 310,000 compounds, 0.48% hits; DSG3-coupled beads, scFv-anti-DSG3-GFP binding, flow cytometry; active compounds read low; P32926;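 active = binding more than 3 SD below its plate's average and above zero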;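 note: hits lower antibody fragment binding to DSG3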
# Hck-Nef inh: inhibitors of human Hck kinase activated by Nef | P08631 | Recombinant Hck-YEEI plus Nef, Z-Lyte FRET kinase assay | inhibition, % at 20 µM | 220,000 compounds, 0.68% hits | AID 463187;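 active = Hck-Nef kinase inhibition above about 50%, limit read from the data; inactive = inhibition below that limit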;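 note: 0% = DMSO with Hck plus Nef and 100% = Hck alone without Nef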
# Runt-CBFb FRET: blocks binding of human RUNX1 Runt domain to CBFb; Q01196+Q13951; Cerulean-Runt/Venus-CBFb FRET ratio 530/480, 1 h; inhibition, % at 20 µM; 220,000 compounds, 0.46% hits; AID 1496;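 active = inhibition over about 50% at 20 µM in the single-dose screen, limit read from the data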;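 note: 0% = DMSO wells and 100% = excess unlabeled CBFb competitor control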
#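 test system = Cerulean-tagged RUNX1 Runt domain (FRET donor) fusion protein | reagent = Venus-CBFb binding partner, 100 nM | incubation = protein complex preformed 1 h, compound exposure 1 h, room temperature, dark | detection = FRET fluorescence | read-out basis = loss of energy transfer signal | controls = 5 µM unlabeled CBFb as full-inhibition high control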
# Runt-SMMHC FRET: Runt domain-CBFb-SMMHC interaction inhibition | Q01196+Q13951 | Cerulean-Runt/Venus-CBFb-SMMHC FRET ratio 530/480, 1 h | 220,000 compounds, 0.74% hits | inhibition, % at 20 µM;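 active = mean inhibition across duplicate retests at 20 µM reaching about 50%, limit read from the data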;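 note: 0% = DMSO wells and 100% = wells with excess untagged CBFb-SMMHC; inhibitors lower the FRET ratio by blocking Runt binding to CBFb-SMMHC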
# pCIP destab: p/CIP protein destabilization. F442A p/CIP-EGFP cells, EGFP fluorescence, 16 h. AID 1984. Q05BA5. 290,000 compounds, 0.01% hits. decrease of EGFP signal, % at 10 µM;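 active = EGFP signal decrease of at least 30% at 10 µM or well 3 SD below plate mean, unless failing retest; inactive = the rest, including hits failing retest or dose response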
# RanGTP-Impb inh: inhibitors of RanGTP-importin-beta interaction, primary screen, biochemical, FRET, CFP-Ran, YFP-importin-beta, homogeneous. cell-free CFP-Ran/YFP-importin-beta FRET ratio. 300,000 compounds, 1.1% hits. inhibition, % (no concentration beside the values);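 active = more than half of the replicate wells show a fall in the fluorescence ratio signal beyond about 16%, limit read from the data, passing the limit was not always enough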;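 note: 0% = DMSO wells and 100% = Ran loaded with GDP instead of GTP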
# Numbers without * were called inactive; . = no result given. Shown are actives, neighbours in structure and some others; about 2.1% of the full set was active somewhere.
SMILES,DSG3 Ab inh,Hck-Nef inh,Runt-CBFb FRET,Runt-SMMHC FRET,pCIP destab,RanGTP-Impb inh
CCOCCCNC(=S)N1CCCN(c2nc3cc(C)c(C)cc3cc2C#N)CC1,95.8,21.8,20.4,51.5*,-9.9,58.5*
CCN1C(=O)/C(=C2/Sc3ccccc3N2CC)S/C1=N\c1ncn[nH]1,.,52.5*,.,.,-8.3,7.9
COCCNC(=O)CN(Cc1ccc(F)cc1)C(=O)CCC(=O)Nc1nccs1,89.8,.,.,.,-14.8,-0.7
O=C1CCCC2=C1C(c1ccc(Br)cc1)c1c([nH]c(=S)[nH]c1=O)N2 (configuration not stated),96.4,0.0,46.2,68.1*,3.4,2.5
CCN(CC(=O)NCc1ccc(Cl)cc1)C(=O)C1CCN(S(=O)(=O)c2ccc(OC)c(OC)c2)CC1,99.3,.,.,.,.,3.2
N#Cc1c2c(c(NCCN3CCOCC3)n3c1nc1ccccc13)CCCC2,99.0,31.0,50.1*,111.4*,-6.5,45.4*
COc1ccc2nccc(/C=C/c3ccnc4ccc(OC)cc34)c2c1,86.5,-59.4,-0.3,81.7*,-10.1,61.5*
CCN1CCc2nc(N)sc2C1,109.2,6.5,34.8,26.2,2.3,-0.8
CCOc1ccc(N(CC(=O)Nc2ccc(C)c(C)c2)S(C)(=O)=O)cc1,117.4,.,.,.,7.3,5.1
CCOc1cc(N2CCOCC2)c(OCC)cc1NC(=O)C1CC(=O)N(c2ccc(C)cc2)C1 (configuration not stated),84.1,.,.,.,.,.
N#Cc1cc2cc3c(cc2nc1SCC(=O)N1CCOCC1)OCO3,90.5,.,.,.,-4.9,0.6
N=c1c(S(=O)(=O)c2ccc(Cl)cc2)cc2c(=O)n3ccccc3nc2n1CC1CCCO1 (configuration not stated),104.8,.,.,.,-0.7,112.2*
Cc1ccc2nc(CSc3nc(C)cc(C)c3C#N)[nH]c2c1,98.4,0.0,1.9,7.4,-4.2,29.0*
O=C(NCc1ccccc1)c1ccc2nc(-c3ccco3)c(-c3ccco3)nc2c1,84.3,2.0,-0.9,-45.7,-5.2,25.0*
C=CCNC(=O)c1c(CSc2ccc(F)cc2)noc1C(=O)NCCC,106.9,.,.,.,.,0.4
CCc1ccc(OCC(=O)c2c(O)c3ccccc3oc2=O)cc1,49.8*,17.9,1.3,-1.6,-3.5,2.2
COc1ccc(C)cc1NC(=O)c1cc2c(=O)n3ccccc3nc2n1C,108.0,-15.8,-63.7,92.5*,-24.7,.
N#Cc1c2ccccc2nc2ccccc12,100.2,43.4,44.6,97.9*,-10.1,18.2*
Cc1ccc(S(=O)(=O)N2CCCC2CNC(=O)C(=O)Nc2ccc(F)cc2)cc1 (configuration not stated),120.7,.,.,.,.,31.5*
CC(=O)c1ccc(NC(=O)c2ccc3nc(-c4ccco4)c(-c4ccco4)nc3c2)cc1,69.9,0.0,-4.5,-68.7,-1.0,34.5*
COc1ccc(CCn2c(=N)c(C(=O)NCC3CCCO3)cc3c(=O)n4ccccc4nc32)cc1 (configuration not stated),92.4,.,.,.,-1.0,-0.3
COc1ccc(S(=O)(=O)NNC(=O)Nc2ccc(F)cc2)cc1,102.7,.,.,.,.,-2.1
Nc1ccc(-c2nc3ccc(N)cc3[nH]2)cc1,89.5,-11.1,0.2,5.6,-5.4,3.3
Cc1cccc(-n2c(O)c(C=Nc3ccccc3-c3n[nH]c(=S)[nH]c3=O)c3ccccc3c2=O)n1,104.0,-14.1,7.4,9.8,-13.5,5.3
CC(N=Cc1c(O)c2ccccc2oc1=O)C(=O)O (configuration not stated),51.3*,4.6,0.0,-4.9,18.0,-5.5
O=C(COc1ccccc1F)N1N=C(c2cccs2)CC1c1ccco1 (configuration not stated),92.5,.,.,.,.,.
Cc1ccc(C(=O)NNC(=O)C(NC(=O)c2cccc(C)c2)C(C)C)cc1 (configuration not stated),110.6,.,.,.,.,.
N#Cc1c(-c2ccccc2)nc(SCC(=O)N(c2ccccc2)c2ccccc2)[nH]c1=O,97.6,5.6,-3.6,-12.6,-2.0,2.2
Nc1nonc1-n1nnc(C(=O)N/N=C/c2ccc(OCc3ccccc3F)cc2)c1CN1CCCCC1,-3.4*,.,.,.,-5.2,2.4

# From PubChem
